{"data": "Published values from different studies", "CDK9": "Cyclin-dependent kinase 9 (CDK9, Homo sapiens, UniProt P50750)", "CDK9 with cyclin T1": "Cyclin-dependent kinase 9, with cyclin T1 (CDK9, Homo sapiens, UniProt P50750)", "note": "Protocols differ between the studies behind these lines."}
{"SMILES": "C[C@H]1CC[C@H](n2c3cnccc3c3cnc(Nc4ccc5c(n4)CCN(C(=O)CO)C5)nc32)CC1", "target": "CDK9", "assay": "cell-free assay", "setting": "1 µM", "endpoint": "remaining signal", "result": "60%"}
{"SMILES": "C[C@]1(O)CCCN(c2nc(Nc3ccc(S(=O)(=O)N[C@H]4CC[C@H](CN5CCN(c6ccc(C7CCC(=O)NC7=O)cc6F)CC5)CC4)cc3Cl)ncc2C(F)(F)F)C1 (stereo partly drawn)", "target": "CDK9", "assay": "binding, competition with immobilised ligand", "setting": "1 µM", "endpoint": "remaining binding", "result": "100%"}
{"SMILES": "CN1CCN(C(=O)c2ccc(NC(=O)Nc3ccc(N(C)c4ccnc(Nc5ccc(CS(C)(=O)=O)cc5)n4)cc3)cc2)CC1", "target": "CDK9", "assay": "binding", "setting": "1 µM", "endpoint": "remaining binding", "result": "69%"}
{"SMILES": "COc1ccc2oc(-c3ccc4nc(N)oc4c3)c/c(=N\\c3ccccc3NC(=O)CCN)c2c1", "target": "CDK9 with cyclin T1", "assay": "binding", "setting": "1 µM", "endpoint": "remaining binding", "result": "93%"}
{"SMILES": "Cc1cc(S(=O)(=O)N[C@H]2CC[C@H](CN3CCN(c4ccc(C5CCC(=O)NC5=O)cc4F)CC3)CC2)ccc1Nc1ncc(C(F)(F)F)c(N2CCC[C@](C)(O)C2)n1 (stereo partly drawn)", "target": "CDK9", "assay": "binding, competition with immobilised ligand", "setting": "1 µM", "endpoint": "remaining binding", "result": "78%"}
{"SMILES": "CCCCC(=O)Nc1ccc(-c2ccc3ncn(CCC)c(=O)c3c2)cn1", "target": "CDK9", "assay": "binding, competition with immobilised ligand", "setting": "0.5 µM", "endpoint": "remaining binding", "result": "92%"}
{"SMILES": "CC(C)(C)c1cnc(CSc2cnc(NC(=O)C3CCN(C(=O)COCCOCCN4Cc5cc6c(cc5C4)C(=O)N(C4CCC(=O)NC4=O)C6=O)CC3)s2)o1 (stereo not drawn)", "target": "CDK9", "assay": "protein level, degrader, western blot", "test system": "TC-71", "setting": "25 nM", "endpoint": "inhibition", "result": "80.7%"}
{"SMILES": "C=CC(=O)N1CCC([C@@H]2CCNc3c(C(N)=O)c(-c4ccc(Oc5ccccc5)cc4)nn32)CC1", "target": "CDK9", "assay": "enzyme activity, inhibitor", "setting": "1 µM", "endpoint": "inhibition", "result": "0%"}
{"SMILES": "CC(C)(C)c1cnc(CSc2cnc(NC(=O)C3CCN(C(=O)CCOCCN4Cc5cc6c(cc5C4)C(=O)N(C4CCC(=O)NC4=O)C6=O)CC3)s2)o1 (stereo not drawn)", "target": "CDK9", "assay": "protein level, degrader, western blot", "test system": "TC-71", "setting": "25 nM", "endpoint": "inhibition", "result": "87.5%"}
{"SMILES": "CC#CC(=O)N1CCC[C@H]1c1nc(-c2ccc(C(=O)Nc3ccccn3)cc2)c2c(N)nccn12", "target": "CDK9", "assay": "enzyme activity, inhibitor", "setting": "1 µM", "endpoint": "inhibition", "result": "0%"}
{"SMILES": "CC(C)S(=O)(=O)c1ccc2nccc(Nc3ccc4sc(C5CCCC5)nc4c3)c2c1", "target": "CDK9 with cyclin T1", "assay": "enzyme activity, inhibitor", "setting": "1 µM", "endpoint": "activity vs control", "result": "98%"}
{"SMILES": "CC(C)(C)c1cnc(CSc2cnc(NC(=O)C3CCN(C(=O)CCCCN4Cc5cc6c(cc5C4)C(=O)N(C4CCC(=O)NC4=O)C6=O)CC3)s2)o1 (stereo not drawn)", "target": "CDK9", "assay": "protein level, degrader, western blot", "test system": "TC-71", "setting": "25 nM", "endpoint": "inhibition", "result": "80.1%"}
